Active and inactive are the calls of the source. The calls are words filed in the database; no cut-off is given here.
Legend:
[1] = biological target: T1, Tyrosine-protein phosphatase non-receptor type 2 (Homo sapiens, UniProt P17706); experiment: Inhibition of TCPTP (unknown origin)
T1 sequence (P17706 whole entry): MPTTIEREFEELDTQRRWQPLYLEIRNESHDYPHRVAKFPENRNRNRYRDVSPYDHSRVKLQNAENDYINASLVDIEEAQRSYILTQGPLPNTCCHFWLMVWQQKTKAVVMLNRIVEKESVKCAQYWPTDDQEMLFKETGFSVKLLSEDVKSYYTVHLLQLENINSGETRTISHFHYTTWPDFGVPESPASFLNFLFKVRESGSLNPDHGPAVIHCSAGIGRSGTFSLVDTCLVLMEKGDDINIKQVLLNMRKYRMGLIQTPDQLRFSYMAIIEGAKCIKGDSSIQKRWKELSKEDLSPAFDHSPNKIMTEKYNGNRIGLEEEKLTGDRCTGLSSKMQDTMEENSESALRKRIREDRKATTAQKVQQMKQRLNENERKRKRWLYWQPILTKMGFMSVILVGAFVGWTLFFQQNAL

[2] = biological target: T2, Tyrosine-protein phosphatase non-receptor type 1 (Rattus norvegicus) (UniProt P20417); experiment: Inhibition of PTP1B in rat L6 cells assessed as insulin-stimulated 2-deoxy-[3H]-deoxy-glucose uptake preincubated for 2 hrs followed by insulin challenge for 30 mins; assay type: cell-based
T2 sequence (whole entry): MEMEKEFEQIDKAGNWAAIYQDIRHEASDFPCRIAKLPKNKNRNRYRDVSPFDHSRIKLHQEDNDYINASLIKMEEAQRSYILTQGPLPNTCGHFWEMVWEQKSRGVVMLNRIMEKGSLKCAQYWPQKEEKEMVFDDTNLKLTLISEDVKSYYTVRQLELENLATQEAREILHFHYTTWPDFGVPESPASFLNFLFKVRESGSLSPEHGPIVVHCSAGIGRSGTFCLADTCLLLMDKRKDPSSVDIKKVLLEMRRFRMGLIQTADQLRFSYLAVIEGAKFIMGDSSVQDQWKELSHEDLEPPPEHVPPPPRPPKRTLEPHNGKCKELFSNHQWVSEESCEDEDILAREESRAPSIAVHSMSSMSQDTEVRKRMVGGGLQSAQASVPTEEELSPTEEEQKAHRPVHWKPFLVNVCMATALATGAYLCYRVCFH
Method in brief: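 Differentiated L6 myotubes were serum-starved 2 h, treated with compound, then stimulated with 10 nM insulin for 30 min. Cells were washed in HEPES-buffered saline, pH 7.4, and incubated 15 min with 2-deoxy-[3H]-glucose. After ice-cold PBS washes they were lysed in 0.1% Triton X-100 and radioactivity was counted. Data are averages of at least three independent replicates.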

[3] = biological target: T2, Tyrosine-protein phosphatase non-receptor type 1 (Rattus norvegicus); experiment: Inhibition of PTP1B in rat L6 cells assessed as insulin-induced Akt phosphorylation at 20 uM preincubated for 2 hrs followed by insulin challenge for 10 mins by Western blotting analysis in presence of wortmannin; assay type: cell-based
Method in brief: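 Differentiated L6 myotubes were pretreated with 250 nM wortmannin to block PI3K. They then received 20 μM compound for 2 h and were stimulated with or without 10 nM insulin. Akt phosphorylation was read by immunoblot of lysates with anti-phospho-Akt (Ser473).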

[4] = biological target: Receptor-type tyrosine-protein phosphatase F (Homo sapiens, UniProt P10586); experiment: Inhibition of LAR (unknown origin)
Sequence of Receptor-type tyrosine-protein phosphatase F (P10586 whole entry): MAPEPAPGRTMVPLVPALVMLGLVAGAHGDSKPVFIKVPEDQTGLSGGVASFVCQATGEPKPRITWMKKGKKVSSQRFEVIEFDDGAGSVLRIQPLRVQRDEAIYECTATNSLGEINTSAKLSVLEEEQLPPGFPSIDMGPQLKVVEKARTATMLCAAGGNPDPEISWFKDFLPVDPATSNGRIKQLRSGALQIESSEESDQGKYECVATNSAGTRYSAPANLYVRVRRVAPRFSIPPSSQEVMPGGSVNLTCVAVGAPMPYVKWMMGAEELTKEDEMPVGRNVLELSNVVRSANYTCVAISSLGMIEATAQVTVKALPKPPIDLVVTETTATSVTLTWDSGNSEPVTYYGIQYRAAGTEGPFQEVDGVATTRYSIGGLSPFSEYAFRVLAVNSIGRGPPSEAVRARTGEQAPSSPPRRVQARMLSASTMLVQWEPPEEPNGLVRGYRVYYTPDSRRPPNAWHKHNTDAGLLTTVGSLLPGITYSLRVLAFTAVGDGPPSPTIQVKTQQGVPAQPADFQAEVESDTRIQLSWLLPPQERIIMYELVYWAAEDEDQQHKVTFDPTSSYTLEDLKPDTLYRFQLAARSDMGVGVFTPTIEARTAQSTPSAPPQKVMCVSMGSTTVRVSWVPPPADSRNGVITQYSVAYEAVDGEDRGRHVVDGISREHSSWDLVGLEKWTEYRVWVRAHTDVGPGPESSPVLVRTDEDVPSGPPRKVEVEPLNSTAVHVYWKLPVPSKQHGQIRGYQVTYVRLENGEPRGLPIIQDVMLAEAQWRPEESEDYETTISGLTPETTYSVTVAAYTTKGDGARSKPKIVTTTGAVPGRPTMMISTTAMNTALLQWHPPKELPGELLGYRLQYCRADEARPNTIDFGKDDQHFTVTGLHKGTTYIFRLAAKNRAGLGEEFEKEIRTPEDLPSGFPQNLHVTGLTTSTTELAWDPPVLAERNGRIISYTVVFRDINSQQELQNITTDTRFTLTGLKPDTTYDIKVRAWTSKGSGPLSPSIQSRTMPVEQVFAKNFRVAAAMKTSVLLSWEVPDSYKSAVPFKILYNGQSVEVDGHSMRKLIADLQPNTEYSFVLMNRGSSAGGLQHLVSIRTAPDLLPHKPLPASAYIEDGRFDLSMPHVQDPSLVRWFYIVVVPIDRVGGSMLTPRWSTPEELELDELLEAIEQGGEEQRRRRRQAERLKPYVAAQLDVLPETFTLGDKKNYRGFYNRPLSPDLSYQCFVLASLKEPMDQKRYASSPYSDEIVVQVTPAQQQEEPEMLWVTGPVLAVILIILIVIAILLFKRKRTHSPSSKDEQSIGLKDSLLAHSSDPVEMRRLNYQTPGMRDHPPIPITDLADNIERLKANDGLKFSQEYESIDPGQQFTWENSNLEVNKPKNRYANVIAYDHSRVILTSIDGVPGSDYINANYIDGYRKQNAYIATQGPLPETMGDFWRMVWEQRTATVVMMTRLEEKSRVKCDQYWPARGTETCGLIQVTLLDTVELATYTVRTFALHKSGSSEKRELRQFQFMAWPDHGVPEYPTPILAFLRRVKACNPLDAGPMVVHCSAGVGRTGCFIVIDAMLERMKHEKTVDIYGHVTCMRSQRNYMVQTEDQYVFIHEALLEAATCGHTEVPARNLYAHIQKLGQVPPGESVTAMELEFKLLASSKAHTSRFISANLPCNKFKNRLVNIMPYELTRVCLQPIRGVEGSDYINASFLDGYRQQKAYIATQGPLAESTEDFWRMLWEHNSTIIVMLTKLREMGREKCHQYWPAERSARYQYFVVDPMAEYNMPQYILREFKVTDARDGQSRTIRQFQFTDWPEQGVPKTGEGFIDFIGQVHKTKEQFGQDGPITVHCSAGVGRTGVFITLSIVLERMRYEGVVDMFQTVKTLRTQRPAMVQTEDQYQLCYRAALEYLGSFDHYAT

[5] = biological target: T3, Tyrosine-protein phosphatase non-receptor type 1 (Homo sapiens) (UniProt P18031); experiment: Inhibition of PTP1B (unknown origin) expressed in CHO cells over-expressing human IR assessed as increase in insulin-mediated IR-beta phosphorylation preincubated for 2 hrs followed by insulin challenge for 10 mins by Western blotting analysis; assay type: cell-based
T3 sequence (whole entry): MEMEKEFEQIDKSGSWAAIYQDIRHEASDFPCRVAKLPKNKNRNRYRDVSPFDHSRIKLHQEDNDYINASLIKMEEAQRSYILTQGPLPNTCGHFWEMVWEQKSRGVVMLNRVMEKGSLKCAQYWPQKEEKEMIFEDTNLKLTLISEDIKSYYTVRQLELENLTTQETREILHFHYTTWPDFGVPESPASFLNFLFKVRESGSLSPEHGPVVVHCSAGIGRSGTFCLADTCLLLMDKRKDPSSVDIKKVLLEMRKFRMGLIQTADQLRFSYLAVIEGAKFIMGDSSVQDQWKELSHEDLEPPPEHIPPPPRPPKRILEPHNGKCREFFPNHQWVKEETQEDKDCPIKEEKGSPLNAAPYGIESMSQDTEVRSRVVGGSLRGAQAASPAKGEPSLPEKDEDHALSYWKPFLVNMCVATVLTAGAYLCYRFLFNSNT
Method in brief: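 CHO cells overexpressing human IR, grown in Ham's F-12 with 10% FBS at 37 °C, 5% CO2. Cells were serum-starved 2 h, then exposed to compound for 2 h (0.2% DMSO vehicle; 1 mM sodium orthovanadate as positive control). They were then stimulated with 10 nM insulin for 10 min. Lysates were run on 8% SDS-PAGE and immunoblotted with anti-pTyr, using β-actin as the loading control.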

IC50 [1]: 1420 nM
inhibition [2]: Dose-dependent effect
inhibition [3]: inactive
IC50 [4]: > 20000 nM
inhibition [5]: Dose-dependent effect
SMILES: O=C(CCc1c[nH]c2ccccc12)N[C@@H](Cc1ccc(OCc2ccccc2)cc1)c1nc(C(=O)Nc2cc(F)ccc2C(=O)O)c(-c2ccccc2)s1

— ChEMBL document CHEMBL2434820, “Design, synthesis, and biological evaluation of novel 2-ethyl-5-phenylthiazole-4-carboxamide derivatives as protein tyrosine phosphatase 1B inhibitors with improved cellular efficacy” (Eur J Med Chem, 2013)
